Screening data deposited in PubChem BioAssay by several laboratories.
Hits are enriched below; roughly 9.6% of the tested compounds scored in any of these assays.
b-catenin transl: modulators of beta-catenin nuclear translocation, primary screen, imaging, HeLa cells, immunofluorescence, high-content; nuclear translocation activity, % at 5 µM; 0.3% of 190,000 active; AID 1665, 2009;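 active = nuclear translocation activity above 50% at 5 µM, with a well cell count of 50 or more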;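 also: per-cell ratio of nuclear to cytoplasmic median beta-catenin stain intensity; plate controls were DMSO negative control for no effect and GSK-3 inhibitor IX positive control for full effect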
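test system = HeLa cells, endogenous beta-catenin | dosing = single 5 µM dose plus 0.02–20 µM confirmation series | times = compound treatment 24 h, 37°C, 5% CO2 | technique = beta-catenin immunofluorescence imaging with DAPI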
BaF3 tox: parental Ba/F3 cell viability inhibition, counter-screen for JAK2V617F inhibitor project, murine pro-B, CellTiter-Glo luminescence. AID 1486, 2009. 1.1% of 220,000 active. inhibition, % at 5.6 µM. CellTiter-Glo ATP luminescence;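 active = inhibition above a per-campaign cutoff, the mean inhibition of all tested compounds plus 3 SD, cut at about 27% in these data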;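 also: 0% = DMSO wells and 100% = JAK Inhibitor I control wells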
APP transl inh: inhibitors of APP translation via 5'UTR reporter, primary screen, APP 5'UTR luciferase, SH-SY5Y cells; SH-SY5Y APP 5'UTR-luciferase reporter, luminescence; AID 1285, 2008; 0.82% of 190,000 active; inhibition, % at 2 µM;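 active = inhibition above a set limit, derived from the sample mean plus 3 SD, cut at about 45% in these data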
Ba/F3 V617F tox: reduced viability of JAK2V617F-dependent Ba/F3 cells, primary screen, JAK2V617F inhibitor project, cell-based, Ba/F3 EpoR-JAK2V617F, luminescence. ATP luminescence. inhibition, % at 5.6 µM. 1.1% of 220,000 active. AID 1446, 2008;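 active = inhibition above the campaign mean plus 3 SD over all tested compounds, cut at about 24% in these data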;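 also: cytokine-independent growth of Ba/F3 cells driven by EpoR plus mutant JAK2; 0% = DMSO-treated cells and 100% = JAK inhibitor I control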
L major viab: Leishmania major promastigote growth inhibition, primary screen; Leishmania major promastigotes, resazurin fluorescence viability; inhibition, % at 10 µM; AID 1063, 2008; 9% of 200,000 active; in the data active = inhibition above about 50%;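 also: promastigotes grown with compound for 44 hours at 28 °C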
MT stabilize HCS: microtubule stabilizers in HeLa cells, primary screen, imaging, high-content imaging. HeLa tubulin immunostaining HCS, 24 h; share of cells brighter than vehicle mean+2SD. % tubulin-high responders, % at 10 µM. 0.83% of 200,000 active. AID 2205, 2009;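 active = plate Z-score above 3 for both tubulin-high and condensed-nucleus cell shares, with cell loss under 80%, at 10 µM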;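 also: anti alpha tubulin signal scored within the nucleus-defined area of each cell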
Starred values were filed as active, the others as inactive; nt = no result shown.

SMILES	b-catenin transl	BaF3 tox	APP transl inh	Ba/F3 V617F tox	L major viab	MT stabilize HCS
c1cncc(CNc2ccc3c(c2)OCO3)c1	nt	4	6	0	52*	3
O=C(Oc1ccccc1)c1cc2ccccc2o1	nt	-2	4	-2	-3	3
Cc1nnc(SCC(=O)Nc2cc(-c3cc(C)c(C)cc3C)nn2-c2ccccc2)s1	-3	4	6	2	97*	2
Cc1c(Cl)cccc1Nc1ncccc1C(=O)OCC(O)CO (centres undefined)	-1	-5	nt	-3	nt	nt
O=C(CSc1ccc(-c2ccncc2)nn1)N1CCN(c2ccccc2)CC1	-1	8	-13	0	20	5
CCCCCC(=O)NC(Cc1ccc(OC)c([N+](=O)[O-])c1)C(=O)O (centres undefined)	2	-2	6	-4	5	2
CCOc1ccc(Nc2cc(=O)oc3ccccc23)cc1	1	2	10	-5	-1	29*
Cc1c(C(=O)OCC(C)C)[nH]c2c1C(=O)CC(c1ccco1)C2 (centres undefined)	183*	76*	96*	79*	18	3
CC(C)Cc1nc2ccccc2[nH]1	0	-6	nt	-1	nt	nt
CC(C)(C)n1cnnc1Sc1ncccc1[N+](=O)[O-]	1	-5	nt	-4	nt	nt
COC(=O)c1oc2ccc(Br)cc2c1NC(=O)CN1CCN(C)CC1	nt	10	11	6	100*	3
CCC(CC)NC(=O)c1ccc(Cl)cc1	0	1	-3	3	-6	5
CCOc1ccc(S(=O)(=O)Nc2cccc(C)c2)c2cccnc12	2	3	7	4	-5	2
O=C(Cc1ccccc1)Nc1ccc(N2CCN(Cc3ccccc3F)CC2)cc1	nt	-2	8	-2	-3	2
CCc1cccc2c(C(=O)CN3C(=O)NC(C)(c4cccc5ccccc45)C3=O)c[nH]c12 (centres undefined)	-3	10	8	1	63*	13
COc1ccc(-c2cc3nc4n(c(=O)c3s2)CCC4)cc1	nt	5	-160	2	21	2
Cc1ccccc1Cc1c(C)nc2nc(SCC(=O)NCc3ccco3)nn2c1C	5	5	-18	2	3	7
CCC(C)NCCOc1ccc(C(C)(C)c2ccccc2)cc1 (centres undefined)	0	6	11	7	100*	8
CCN(CC)c1ccc(NC(=O)CN2CCN(c3ccc(F)cc3)CC2)cc1	-1	-1	2	0	72*	1
CC(C)c1ccccc1OCCCCCNCCO	-3	3	-10	0	91*	6
CCN(CC)C(=O)CSc1nc2c(c(-c3cccnc3)c1C#N)CCCC2	-4	6	8	5	4	3
COC(=O)Cc1sc(-c2ccccn2)nc1-c1ccccc1	-2	5	3	0	-7	4
COc1ccc(CCNC(=O)C2CCN(Cc3nc(-c4cccc(Cl)c4)oc3C)CC2)cc1OC	nt	2	16	-2	8	3
CCOCCCNC(=O)C1CCCN1S(=O)(=O)c1ccc(Cl)cc1 (centres undefined)	-1	1	-11	-1	93*	5
O=C(CCc1nc2ccccc2s1)OCc1ccccc1	nt	9	6	1	56*	2
SMILES	b-catenin transl	BaF3 tox	APP transl inh	Ba/F3 V617F tox	L major viab	MT stabilize HCS
O=c1c2ccccc2n(CC(O)CN2CCCCC2)c2ccccc12 (centres undefined)	0	-1	nt	-4	nt	nt
O=[N+]([O-])c1ccc(-c2nc3ccc([N+](=O)[O-])cc3[nH]2)cc1	-2	10	-30	3	32	3
CN(C)CCNc1ncnc2c1sc1nc(N3CCOCC3)c3c(c12)CC(C)(C)SC3	8	10	-8	8	101*	4
O=C(Nc1cc(S(=O)(=O)N2CCCCC2)ccc1N1CCOCC1)c1cc(=O)[nH]c2ccccc12	0	1	nt	-5	nt	nt
Cc1ccc(C2=CSC3=NCCN23)c(C)c1	0	1	-10	2	-6	5
Cc1cc(Cl)ccc1NC(=S)NCc1ccco1	-1	2	11	-1	2	6
O=C(O)/C=C/c1cccc2c1OCCO2	-2	-2	nt	-1	nt	nt
O=C(Nc1ccc(F)cc1)NC1CCN(Cc2ccccc2)CC1	-5	8	8	2	55*	5
O=c1oc2ccccc2cc1-c1cn2ccccc2n1	1	13	-32	13	-3	3
COC(=O)c1oc2ccccc2c1NC(=O)CN1CCCC1	1	1	13	-3	-7	8
Cc1cccn2c(=O)c3cc(C(N)=S)c(=N)n(CCCOC(C)C)c3nc12	-1	6	4	1	87*	4
CCn1nnnc1-c1ccc(OC)c(S(=O)(=O)NCc2ccccc2)c1	-3	4	-8	-1	-4	6
CCOC(=O)C1(Cc2ccccc2)CCN(Cc2ccc(C)s2)CC1	1	4	1	-2	7	3
O=C1c2ccccc2C(=O)c2c(NCCCN(CCO)CCO)cccc21	-4	14	4	6	100*	4
CCc1cc(=O)oc2cc3occ(-c4ccc(OC)c(F)c4)c3cc12	66*	8	91*	2	20	10
C/C(=N\NC(=O)C(c1ccccc1)c1ccccc1)c1ccccn1	nt	12	69*	5	100*	3
CC(C)(C)C(=O)NC(=C(Cl)Cl)P(=O)(O)O	-2	3	23	-4	-1	4
